The results in this text go back to ChEMBL document CHEMBL4138095, “Thiosemicarbazones and 4-thiazolidinones indole-based derivatives: Synthesis, evaluation of antiproliferative activity, cell death mechanisms and topoisomerase inhibition assay” (Eur J Med Chem, 2017).

The nature of series [1]: Growth inhibition of human HaCaT cells after 48 hrs by sulforhodamine B dye-based spectrophotometric assay. The format is cell-based.
A further series has as its system OVCAR-3. The series is described as follows: Growth inhibition of human OVCAR3 cells after 48 hrs by sulforhodamine B dye-based spectrophotometric assay. The format is functional. The following applies: OVCAR-3, 48 h.
Another series concerns MCF7. The series is described as follows: Growth inhibition of human MCF7 cells after 48 hrs by sulforhodamine B dye-based spectrophotometric assay. Type of series: functional. As to conditions: MCF7, 48 h.
In a further series the test system is K562. The series is described as follows: Growth inhibition of human K562 cells after 48 hrs by sulforhodamine B dye-based spectrophotometric assay. The format is functional. The following applies: K562, 48 h.
The test system of a further series is NCI-H460. The series is described as follows: Growth inhibition of human NCI-H460 cells after 48 hrs by sulforhodamine B dye-based spectrophotometric assay. The format is functional. The following applies: NCI-H460, 48 h.
A further series relates to 786-0. The experiment in a line: Growth inhibition of human 786-0 cells after 48 hrs by sulforhodamine B dye-based spectrophotometric assay. The format is functional. As to conditions: 786-0, 48 h.
The subject of series [2] is HT-29. The series is described as follows: Growth inhibition of human HT-29 cells after 48 hrs by sulforhodamine B dye-based spectrophotometric assay. As to conditions: HT-29, 48 h. The format is functional.
A further series has as its system U-251. The series is described as follows: Growth inhibition of human U251 cells after 48 hrs by sulforhodamine B dye-based spectrophotometric assay. As to conditions: U-251, 48 h. The format is functional.
Another series concerns NCI/ADR-RES. The series is described as follows: Growth inhibition of human NCI-ADR-RES cells after 48 hrs by sulforhodamine B dye-based spectrophotometric assay. Type of series: functional.
For series [3], the system named is HT-29. The series is described as follows: Cell cycle arrest in human HT-29 cells assessed as accumulation at G2/M phase at 5 uM after 24 hrs by propidium iodide staining-based flow cytometric method (reference value: 32.5 +/- 2.3%). Type of series: functional.
The test system of series [4] is HT-29. The series is described as follows: Cell cycle arrest in human HT-29 cells assessed as accumulation at sub-G1 phase at 5 uM after 24 hrs by propidium iodide staining-based flow cytometric method (reference value: 3.5 +/- 0.7%). The format is functional.
In series [5] the test system is HT-29. The series is described as follows: Cell cycle arrest in human HT-29 cells assessed as accumulation at G1 phase at 10 uM after 24 hrs by propidium iodide staining-based flow cytometric method (reference value: 46.1 +/- 2.1%). Type of series: functional.
Series [6] deals with HT-29. The series is described as follows: Cell cycle arrest in human HT-29 cells assessed as accumulation at G1 phase at 30 uM after 24 hrs by propidium iodide staining-based flow cytometric method (reference value: 46.1 +/- 2.1%). The format is functional.
Series [7] concerns HT-29. The series is described as follows: Induction of apoptosis in human HT-29 cells assessed as increase in cell subpopulation with phosphatidylserine externalization at 5 uM after 24 hrs by annexin-V-PE/7-AAD staining-based flow cytometry. Type of series: functional. The procedure, abridged:
(§1)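 HT-29 seeded 2×10^5 cells/well, 24 h; treated 24 h at 5–50 μM (vehicle DMSO 0.1%); trypsinized, 1×10^5 cells in PBS plus binding buffer with annexin-V-PE and 7-AAD, 20 min dark, room temperature; 5000 events per experiment by flow cytometry; mean ± SE, two independent experiments in triplicate; ANOVA/Tukey.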

In series [8] the test system is HT-29. The experiment in a line: Cell cycle arrest in human HT-29 cells assessed as accumulation at G2/M phase at 30 uM after 24 hrs by propidium iodide staining-based flow cytometric method (reference value: 32.5 +/- 2.3%). The format is functional.
For series [9], the system named is HT-29. The series is described as follows: Cell cycle arrest in human HT-29 cells assessed as accumulation at G1 phase at 5 uM after 24 hrs by propidium iodide staining-based flow cytometric method (reference value: 46.1 +/- 2.1%). Type of series: functional.
Series [10] relates to HT-29. The series is described as follows: Cell cycle arrest in human HT-29 cells assessed as accumulation at S phase at 10 uM after 24 hrs by propidium iodide staining-based flow cytometric method (reference value: 17.2 +/- 1.2%). Type of series: functional.
The test system of series [11] is HT-29. The experiment in a line: Cell cycle arrest in human HT-29 cells assessed as accumulation at S phase at 30 uM after 24 hrs by propidium iodide staining-based flow cytometric method (reference value: 17.2 +/- 1.2%). The format is functional.
The test system of series [12] is HT-29. The series is described as follows: Cell cycle arrest in human HT-29 cells assessed as accumulation at S phase at 5 uM after 24 hrs by propidium iodide staining-based flow cytometric method (reference value: 17.2 +/- 1.2%). The format is functional.
Series [13] addresses DNA topoisomerase 2-alpha (Homo sapiens) (UniProt P11388). The series is described as follows: Inhibition of recombinant human topoisomerase-2alpha assessed as reducton in relaxation of supercoiled pUC19 DNA at 50 to 100 uM after 30 mins by ethidium bromide staining-based gel electrophoresis assay. The procedure, abridged:
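Supercoiled pUC19 (100 ng) with 4 units recombinant human topo IIα (p170) in relaxation buffer, ± compound at 50 or 100 µM or m-AMSA control, 30 min at 37 °C; stopped with 1% SDS, proteinase K digested; products resolved by agarose gel, ethidium bromide stained, imaged under UV.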

The test system of series [14] is HT-29. The series is described as follows: Cell cycle arrest in human HT-29 cells assessed as accumulation at sub-G1 phase at 30 uM after 24 hrs by propidium iodide staining-based flow cytometric method (reference value: 3.5 +/- 0.7%). The format is functional.
Series [15] has as its system Calf thymus DNA. The experiment in a line: Binding affinity to calf thymus DNA at 15 uM by fluorescence spectra analysis. The format is nucleic-acid assay. As to conditions: Bos taurus. The procedure, abridged: (§2)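 Fluorescence of 15 μM ligand in 0.01 M Tris, pH 7.6, 25 °C, 1 cm quartz cuvette; excitation 335 nm, emission 435 nm (spectra 370–700 nm); ctDNA (0–100 μM) added stepwise into the cell; quenching analysed by Stern-Volmer plot to give Ksv.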

The test system of series [16] is Calf thymus DNA. The experiment in a line: Binding affinity to calf thymus DNA assessed as maximum absorption peak at 10 to 80 uM after 10 mins by UV-visible absorption assay (reference value: 334 nm). As to conditions: Bos taurus. Type of series: nucleic-acid assay. The method in brief: (§3)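 ctDNA in Tris-HCl (0.01 M, pH 7.6), sonicated 5 min; concentration from ε260 6600 M⁻¹ cm⁻¹, as base-pair equivalents. Ligand from 1 mM DMSO stock diluted in buffer (10–80 μM), titrated with increasing ctDNA, stirred 10 min at room temperature, UV-vis read in 1 cm quartz cuvette; hyperchromicity with 100 µM ctDNA versus free ligand; Kb by curve fitting.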

The test system of series [17] is HT-29. The series is described as follows: Cell cycle arrest in human HT-29 cells assessed as accumulation at sub-G1 phase at 10 uM after 24 hrs by propidium iodide staining-based flow cytometric method (reference value: 3.5 +/- 0.7%). Type of series: functional.
For series [18], the system named is Calf thymus DNA. The series is described as follows: Binding affinity to calf thymus DNA assessed as hyperchromicity after 10 mins by UV-visible absorption assay. The format is nucleic-acid assay. The following applies: Bos taurus. The method in brief:
as §3

Series [19] concerns HT-29. The experiment in a line: Induction of apoptosis in human HT-29 cells after 24 hrs by annexin-V-PE/7-AAD staining-based flow cytometry. Type of series: functional, cell-based. The procedure, abridged:
as §1

Series [20] deals with HT-29. The series is described as follows: Cell cycle arrest in human HT-29 cells assessed as accumulation at G2/M phase at 10 uM after 24 hrs by propidium iodide staining-based flow cytometric method (reference value: 32.5 +/- 2.3%). Type of series: functional.
Series [21] concerns Calf thymus DNA. The experiment in a line: Binding affinity to calf thymus DNA by fluorescence spectra analysis. The format is nucleic-acid assay. As to conditions: Bos taurus. The method in brief: as §2
The test system of series [22] is Calf thymus DNA. The experiment in a line: Binding affinity to calf thymus DNA assessed as hyperchromicity at 100 uM after 10 mins by UV-visible absorption assay relative to control. Type of series: nucleic-acid assay. The following applies: Bos taurus. The method in brief: as §3

Calls of active or inactive are those of the source. No cut-off for these calls is given here.

Sequence of DNA topoisomerase 2-alpha (Homo sapiens) (P11388 whole entry): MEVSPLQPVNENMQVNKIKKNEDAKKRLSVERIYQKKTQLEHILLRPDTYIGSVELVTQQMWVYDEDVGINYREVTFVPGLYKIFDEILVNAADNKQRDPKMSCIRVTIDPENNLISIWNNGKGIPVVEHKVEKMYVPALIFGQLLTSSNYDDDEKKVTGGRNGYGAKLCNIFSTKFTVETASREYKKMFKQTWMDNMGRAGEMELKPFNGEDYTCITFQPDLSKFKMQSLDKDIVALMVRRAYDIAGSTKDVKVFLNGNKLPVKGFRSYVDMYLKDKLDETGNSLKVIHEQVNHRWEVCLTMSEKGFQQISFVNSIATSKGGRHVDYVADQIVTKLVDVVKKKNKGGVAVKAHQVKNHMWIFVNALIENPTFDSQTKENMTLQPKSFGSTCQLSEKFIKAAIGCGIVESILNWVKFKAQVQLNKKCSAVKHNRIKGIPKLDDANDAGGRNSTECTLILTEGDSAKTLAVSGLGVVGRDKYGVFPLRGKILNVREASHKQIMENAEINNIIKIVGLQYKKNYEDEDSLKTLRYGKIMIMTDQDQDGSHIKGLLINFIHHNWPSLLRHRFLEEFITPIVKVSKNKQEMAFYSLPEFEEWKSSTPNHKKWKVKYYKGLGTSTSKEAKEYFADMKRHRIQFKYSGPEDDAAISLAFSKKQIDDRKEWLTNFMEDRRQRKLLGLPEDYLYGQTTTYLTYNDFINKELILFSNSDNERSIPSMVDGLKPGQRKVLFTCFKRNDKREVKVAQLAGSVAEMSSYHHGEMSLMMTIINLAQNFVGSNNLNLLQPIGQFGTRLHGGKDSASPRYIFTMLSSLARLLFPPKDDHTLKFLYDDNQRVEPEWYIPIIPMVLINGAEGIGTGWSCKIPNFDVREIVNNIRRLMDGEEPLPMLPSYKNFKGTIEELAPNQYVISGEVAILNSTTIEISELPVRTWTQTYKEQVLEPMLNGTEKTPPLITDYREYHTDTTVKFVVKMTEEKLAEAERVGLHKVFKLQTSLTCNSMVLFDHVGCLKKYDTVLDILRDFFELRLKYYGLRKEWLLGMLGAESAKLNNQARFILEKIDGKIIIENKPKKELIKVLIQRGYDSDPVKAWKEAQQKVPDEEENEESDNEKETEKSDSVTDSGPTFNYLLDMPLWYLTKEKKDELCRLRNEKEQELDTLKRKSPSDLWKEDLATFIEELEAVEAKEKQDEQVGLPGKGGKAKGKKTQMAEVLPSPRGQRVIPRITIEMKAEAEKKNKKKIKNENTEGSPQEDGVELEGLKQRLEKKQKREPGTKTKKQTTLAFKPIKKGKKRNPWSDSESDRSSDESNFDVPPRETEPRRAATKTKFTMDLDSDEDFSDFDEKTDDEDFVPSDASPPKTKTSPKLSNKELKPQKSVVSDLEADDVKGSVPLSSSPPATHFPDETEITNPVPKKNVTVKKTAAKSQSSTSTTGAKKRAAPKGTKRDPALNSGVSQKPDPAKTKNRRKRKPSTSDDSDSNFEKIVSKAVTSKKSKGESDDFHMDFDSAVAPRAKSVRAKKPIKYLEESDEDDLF

For the molecule `Cc1ccc(N2C(=O)CS/C2=N/N=C/c2c[nH]c3ccccc23)cc1`, the GI50 at 48 h in series [1] is above 100 µM. Besides, the GI50 is above 100 µM in the series with OVCAR-3; above 100 µM with MCF7; above 100 µM in the series with K562; above 100 µM with NCI-H460; 79.1 µM with 786-0; above 100 µM in the series with HT-29 [2]. In addition, the GI50 is 90.2 µM in the series on U-251 and above 100 µM with NCI/ADR-RES.

The molecule `S=C(NCCc1ccccc1)N/N=C/c1c[nH]c2ccc(Br)cc12` registered a GI50 at 48 h in [1] of 7.85 µM. The GI50 with OVCAR-3 was 8.22 µM; in the series with MCF7, 6.81 µM; in the series on K562, 2.12 µM; with NCI-H460, 8.48 µM; in the series on 786-0, 7.58 µM; in the series with HT-29 [2] it was 7.87 µM. Also, the figures for the GI50 with U-251 and with NCI/ADR-RES were 7.49 µM and 7.14 µM, respectively.

In series [1], `S=C(N/N=C/c1c[nH]c2ccccc12)Nc1cccc2ccccc12` displayed a GI50 at 48 h of 0.59 µM. For the same molecule, the Activity with HT-29 [3] was found to be 80.5%; in the series with HT-29 [4], 2%; with HT-29 [5], 26.7%; in the series with HT-29 [6] it was 34.9%; in the series on HT-29 [7], 12.6%; in the series with HT-29 [8] it was 53.1%. Besides, the Activity with HT-29 [9] came to 10.7%; in the series with HT-29 [10] it was 5.5%; in the series with HT-29 [11] it was 7.3%; in the series with HT-29 [12], 6.8%; with HT-29 [14], 4.8%; in the series with Calf thymus DNA [16], 334 nm. The Activity with HT-29 [17] is 1.6%; in the series on HT-29 [19], “Dose-dependent effect”; with HT-29 [20] it was 66.2%; in the series with Calf thymus DNA [22], 13%. In addition, the GI50 in the series with OVCAR-3 was determined as 0.21 µM; in the series with MCF7 it was 0.25 µM; with K562 it was 0.01 µM; with NCI-H460, 0.38 µM; in the series with 786-0 it was 0.25 µM; in the series on HT-29 [2], 0.01 µM. Moreover, the results for the GI50 in the series with U-251 and in the series on NCI/ADR-RES were 0.92 µM and 6.48 µM, respectively. For the same molecule, the inhibition result in [13] was “Active”. Also, in the series on Calf thymus DNA [15], the result was Active. The Kb in the series with Calf thymus DNA [18] stood at 4.3 ×10⁴ /M. The molecule further gave a KSV in the series with Calf thymus DNA [21] of 1.19 ×10³ /M.

For `O=C1CS/C(=N/N=C/c2c[nH]c3ccccc23)N1c1cccc2ccccc12`, halving of growth in [1] (GI50 at 48 h) required 63 µM. Further, the GI50 in the series on OVCAR-3 was 25.7 µM; in the series on MCF7, 34.9 µM; in the series on K562, above 100 µM; with NCI-H460, above 100 µM; in the series with 786-0, 62.1 µM; in the series on HT-29 [2], 96.9 µM. For the same molecule, the GI50 in the series with U-251 amounted to 72.5 µM; with NCI/ADR-RES it was 38.6 µM.

Take `COc1cc(NS(C)(=O)=O)ccc1Nc1c2ccccc2nc2ccccc12`: the inhibition entry in [13] was “Active”.

In series [1], `O=C1CS/C(=N/N=C/c2c[nH]c3ccc(Br)cc23)N1c1cccc2ccccc12` registered a GI50 at 48 h of 6.23 µM. Also, the 50% growth inhibitory concentration (GI50) in the series with OVCAR-3 is 5.12 µM; with MCF7, 6.06 µM; with K562, above 100 µM; in the series with NCI-H460, above 100 µM; in the series on 786-0, 29.1 µM; in the series with HT-29 [2], 27.3 µM. The GI50 in the series with U-251 was determined as 48.8 µM; in the series on NCI/ADR-RES, 12.4 µM.
